Results on 19 compounds are retold here after publication PMC9029315 (RSC Advances, 2021).

The MIC is the lowest concentration found to suppress growth. Broadly, the IC50 is the midpoint of a concentration-inhibition curve. The EC50 is the concentration that produces a half-maximal response.

In brackets after ≈: the same amount, converted by molar mass. Like-named read-outs stand apart in the source and are kept apart here. A value given as a limit tells only on which side of the number the result lay.

Data set [1] concerns M. tb H37Rv strain. Briefly: Anti-TB activity, microplate alamarBlue assay. It is filed as cell-based, Mycobacterium tuberculosis. The conditions noted are these: H37Rv MIC values converted to μM; for H37Rv, MIC: MABA; for MIC: Mycobacterium tuberculosis, H37RV, read-out: H37Rv, MIC, MABA. In outline: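 Whole-cell M. tuberculosis H37Rv growth inhibition by microplate alamarBlue assay. MIC is the lowest concentration giving at least 90% reduction of bacterial growth, averaged over three individual measurements. It was then converted to molar units. Front-line anti-TB drugs served as positive controls.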

The test system of data set [2] is KNS42 cells (paediatric GBM). As to the kind of experiment: KNS42 cell proliferation assay. It counts as cell-based. The conditions noted are these: Homo sapiens, KNS-42, 72 h, read-out: KNS42 prolif., IC50. The method, boiled down:
(§1)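 Human cells were kept at 37 °C, 5% CO2 with pen/strep in RPMI/10% FBS (KNS42, BT-12, BT-16), EMEM/10% FBS (DAOY) or DMEM/15% FBS (HFF1). Seeding was 2000 cells/well (KNS42 4000), followed by overnight attachment. Compound medium (0.5, 1, 2.5, 5, 7.5, 10) or 0.1% DMSO control was then applied for 72 h. MTT absorbance was read at 570/600 nm, background subtracted, and IC50 calculated.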

A further data set relates to human THP-1 cells. The conditions noted are these: cited from earlier work.
Data set [3] deals with cannabinoid receptor 2 (CB2). Conditions: read-out: CB2 agonistic activity, EC50; cited from earlier work.
For data set [4], the system named is M. tb H37Rv strain. Conditions: cited from earlier work.
The test system of the next data set is KNS42 cells. As to the kind of experiment: Transcriptional analysis of KNS42 cells, differential gene expression. The conditions noted are these: 10 μM, 72 hours, fold change ≥ 8, P < 0.05. It is filed as cell-based, human. In outline:
(§2)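 KNS42 cells in RPMI/10% FBS with pen/strep, 37 °C, 5% CO2, were treated with test compound at 10 for 72 h. Cells were PBS-washed, scraped and pelleted. RNA was TRIzol-extracted, resuspended in DEPC water and quantified by Qubit broad-range assay. Samples underwent DNBSEQ eukaryotic stranded transcriptome resequencing to determine differential expression.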

Data set [5] deals with BT16 cells (AT/RT). As to the kind of experiment: BT16 cell viability assay. It counts as cell-based. The conditions noted are these: Homo sapiens, BT-16, 72 h, read-out: BT16 viability, IC50. In outline: (§3)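 Cultures were grown at 37 °C, 5% CO2 with pen/strep in RPMI/10% FBS (BT-12, BT-16), EMEM/10% FBS (DAOY) or DMEM/15% FBS (HFF1). Cells were plated at 2000 per well and incubated overnight. They were then exposed for 72 h to test compound (0.5–10, six levels) or 0.1% DMSO medium. PrestoBlue fluorescence was read at 560/590 nm, background removed, and IC50 derived.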

Data set [6] deals with DAOY cells (medulloblastoma). Briefly: DAOY cell viability assay. It is filed as cell-based. The conditions noted are these: Homo sapiens, 72 h, read-out: DAOY viability, IC50. In outline: as §3
In data set [7] the test system is DAOY cells (medulloblastoma). Briefly: DAOY cell proliferation assay. It counts as cell-based. The conditions noted are these: Homo sapiens, 72 h, read-out: DAOY prolif., IC50. In outline:
as §1

Data set [8] concerns carbonic anhydrase 9 (CA9) gene. Briefly: Transcriptional analysis of KNS42 cells, CA9 expression. It is filed as cell-based, human. The conditions noted are these: 10 μM, 72 hours, versus untreated, p < 0.01. In outline:
as §2

Data set [9] relates to HFF1 non-neoplastic human fibroblasts. Briefly: HFF1 cell proliferation assay. It is filed as cell-based. The conditions noted are these: HFF-1, 72 h, read-out: HFF1 prolif., IC50. The method, boiled down: as §1
Data set [10] shares this test system. As to the kind of experiment: HFF1 cell viability assay. It counts as cell-based. The conditions noted are these: HFF-1, 72 h, read-out: HFF1 viability, IC50. In outline:
as §3

The test system of data set [11] is BT12 cells (AT/RT). Briefly: BT12 cell viability assay. It counts as cell-based. Conditions: Homo sapiens, BT-12, 72 h, read-out: BT12 viability, IC50. In outline: as §3
Data set [12] has as its system BT16 cells (AT/RT). Briefly: BT16 cell proliferation assay. It counts as cell-based. Conditions: Homo sapiens, BT-16, 72 h, read-out: BT16 prolif., IC50. In outline: as §1
Data set [13] has as its system BT12 cells (AT/RT). Briefly: BT12 cell proliferation assay. It is filed as cell-based. Conditions: Homo sapiens, BT-12, 72 h, read-out: BT12 prolif., IC50. In outline:
as §1

Data set [14] relates to spleen tyrosine kinase (SYK) gene. Briefly: Transcriptional analysis of KNS42 cells, SYK expression. It is filed as cell-based, human. Conditions: 10 μM, 72 hours, versus untreated, p < 0.05. In outline:
as §2

The test system of the next data set is Vero cells. As to the kind of experiment: Cytotoxicity against Vero cells. It counts as cell-based. Conditions: SI = IC50(Vero)/MIC(H37Rv).
The test system of another data set is healthy cells. Conditions: read-out: Cytotoxicity to healthy cells, IC50; cited from earlier work.

With `O=C(NNc1ccccc1)c1cc2c(F)cc(F)cc2[nH]1` [Compound 9b, 4,6-Difluoro-N′-phenyl-1H-indole-2-carbohydrazide], in the data set with M. tb H37Rv strain [1], the “H37Rv, MIC” value is over 111 µM and the minimum inhibitory concentration (MIC) was over 96 µM. The IC50 in [2] was over 10 µM.

`CC(NC(=O)c1cc2cc(Cl)ccc2[nH]1)C12CC3CC(CC(C3)C1)C2` (centres unmarked) [Compound 8e, N-(1-(Adamantan-1-yl)ethyl)-5-chloro-1H-indole-2-carboxamide]: the IC50 in [2] was over 10 µM.

With `O=C(NC12CC3CC(CC(C3)C1)C2)c1cc2ccccc2[nH]1` [Compound 3, N-(1-adamantyl)-indole-2-carboxamide], in data set [2], the half-inhibitory concentration (IC50) was over 10 µM. Also, the “Cytotoxicity against human THP-1 cells” value with human THP-1 cells is listed as “non-cytotoxic up to 50”. Further, the concentration for a half-maximal effect (EC50) in data set [3] is 0.98 µM.

For the compound `COc1cccc2[nH]c(C(=O)NC(C)C34CC5CC(CC(C5)C3)C4)cc12` (centres unmarked) [Compound 8b, N-(1-(Adamantan-1-yl)ethyl)-4-methoxy-1H-indole-2-carboxamide], the IC50 in [2] was over 10 µM.

In the case of `Cc1ccc2[nH]c(C(=O)NC(C)C34CC5CC(CC(C5)C3)C4)cc2c1` (centres unmarked) [Compound 8d, N-(1-(Adamantan-1-yl)ethyl)-5-methyl-1H-indole-2-carboxamide], the MIC with M. tb H37Rv strain [1] was 2.97 µM (≈ 0.999 µg/mL). Besides, the 50% inhibitory concentration (IC50) in data set [2] is over 10 µM.

Take `NNC(=O)c1ccncc1` [INH, isoniazid]: the “H37Rv, MIC” value with M. tb H37Rv strain [4] was 0.04 (ref. [6]) μg mL^−1.

For the compound `O=C(c1cc2c(F)cc(F)cc2[nH]1)N1CCNCC1` [Compound 14, (4,6-Difluoro-1H-indol-2-yl)(piperazin-1-yl)methanone], in the data set on M. tb H37Rv strain [1], the “H37Rv, MIC” value is over 121 µM and the MIC is over 121 µM. For the same compound, the IC50 in [2] was over 10 µM.

As for `O=C(c1cc2c(F)cc(F)cc2[nH]1)N1CCN(C(=O)C23CC4CC(CC(C4)C2)C3)CC1` [Compound 15, (Adamantan-1-yl)(4-(4,6-difluoro-1H-indole-2-carbonyl)piperazin-1-yl)methanone], the “Number of genes with downregulated expression” value with KNS42 cells was 9 genes. The “H37Rv, MIC” value in the data set on M. tb H37Rv strain [1] is over 75 µM. Also, the IC50 in the data set on BT16 cells (AT/RT) [5] was 5.89 µM; in data set [6], over 10 µM; in data set [7] it was over 10 µM; in data set [9] it was 17.4 µM; in data set [10], 19.4 µM; in the data set with BT12 cells (AT/RT) [11], 3.16 µM. In addition, the results for the IC50 (in data set [2]; with BT16 cells (AT/RT) [12]; in the data set with BT12 cells (AT/RT) [13]) were 6.62 µM, over 10 µM and over 10 µM, respectively. In data set [8], the “Downregulation of CA9 expression” value came to 15 fold. The “Downregulation of SYK expression” value in [14] is reported as 9 fold.

Turning to `O=C(NC(=O)c1cc2c(F)cc(F)cc2[nH]1)c1cccc(Cl)c1` [Compound 11b, N-(3-Chlorobenzoyl)-4,6-difluoro-1H-indole-2-carboxamide], the “H37Rv, MIC” value in the data set with M. tb H37Rv strain [1] is over 96 µM. Further, the IC50 in data set [2] is over 10 µM.

`CC(NC(=O)c1cc2ccc(Br)cc2[nH]1)C12CC3CC(CC(C3)C1)C2` (centres unmarked) [Compound 8f, N-(1-(Adamantan-1-yl)ethyl)-6-bromo-1H-indole-2-carboxamide]: the MIC with M. tb H37Rv strain [1] is 0.62 µM (≈ 0.249 µg/mL). Moreover, the concentration for half-maximal inhibition (IC50) in [2] is over 10 µM. Also, in the data set on Vero cells, the “SI (selectivity index)” value worked out at 64.

As for `O=C(NCc1ccccc1)c1cc2c(F)cc(F)cc2[nH]1` [Compound 9a, N-Benzyl-4,6-difluoro-1H-indole-2-carboxamide], the “H37Rv, MIC” value with M. tb H37Rv strain [1] is over 112 µM. The MIC in the data set with M. tb H37Rv strain [1] was over 112 µM. The IC50 in the data set on BT16 cells (AT/RT) [5] was 1.81 µM; in [6], over 10 µM; in data set [7] it was over 10 µM; in data set [9] it was 65 µM; in data set [10], 119 µM; in the data set with BT12 cells (AT/RT) [11], 0.89 µM. Also, the half-inhibitory concentration (IC50) in [2] was 9.85 µM; with BT16 cells (AT/RT) [12], 6.06 µM; with BT12 cells (AT/RT) [13] it was 7.44 µM.

Consider `O=C(NC12CC3CC(CC(C3)C1)C2)c1ccc(NC(=O)c2cc3c(F)cc(F)cc3[nH]2)cc1` [Compound 20, N-(4-((Adamantan-1-yl)carbamoyl)phenyl)-4,6-difluoro-1H-indole-2-carboxamide], for which, in the data set with M. tb H37Rv strain [1], the “H37Rv, MIC” value was over 71 µM and the MIC is over 71 µM. Also, the IC50 in [2] is over 10 µM.

As to `O=C(NC(=O)c1cc2c(F)cc(F)cc2[nH]1)c1cccc(F)c1` [Compound 11a, 4,6-Difluoro-N-(3-fluorobenzoyl)-1H-indole-2-carboxamide], in the data set on M. tb H37Rv strain [1], the “H37Rv, MIC” value was over 101 µM and the minimum inhibitory concentration (MIC) was over 96 µM. For the same compound, the half-maximal inhibitory concentration (IC50) in data set [2] was over 10 µM.

`CC[C@@H](CO)NCCN[C@@H](CC)CO` [EMB, ethambutol]: the “H37Rv, MIC” value in the data set on M. tb H37Rv strain [4] was 1 (ref. [6]) μg mL^−1.

Take `CC(NC(=O)c1cc2ccccc2[nH]1)C12CC3CC(CC(C3)C1)C2` (centres unmarked) [Compound 8a, N-(1-(Adamantan-1-yl)ethyl)-1H-indole-2-carboxamide]: the minimal inhibitory concentration (MIC) in the data set on M. tb H37Rv strain [1] is 6.2 µM (≈ 2 µg/mL). Besides, the IC50 in data set [2] is over 10 µM. Further, the “H37Rv, MIC” value in the data set with M. tb H37Rv strain [4] was over 15.5 µM.

On to `COc1ccc2[nH]c(C(=O)NC(C)C34CC5CC(CC(C5)C3)C4)cc2c1` (centres unmarked) [Compound 8c, N-(1-(Adamantan-1-yl)ethyl)-5-methoxy-1H-indole-2-carboxamide], for which, in the data set with M. tb H37Rv strain [1], the “H37Rv, MIC” value was determined as 5.67 µM and the minimum inhibitory concentration (MIC) is under 6 µM. Further, the IC50 in [2] was over 10 µM.

For the compound `CC(NC(=O)c1cc2c(F)cc(F)cc2[nH]1)C12CC3CC(CC(C3)C1)C2` (centres unmarked) [Compound 8h, N-(1-(Adamantan-1-yl)ethyl)-4,6-difluoro-1H-indole-2-carboxamide], the IC50 in data set [2] is over 10 µM.

In the case of `Cc1cc(C)c2cc(C(=O)NC34CC5CC(CC(C5)C3)C4)[nH]c2c1` [Compound 2, N-(1-adamantyl)-4,6-dimethylindole-2-carboxamide], the MIC in the data set on M. tb H37Rv strain [4] is 0.012 µM (≈ 0.00387 µg/mL). Also, in the data set with healthy cells, the half-inhibitory concentration (IC50) was over 200 µM.

Consider `CC(NC(=O)c1cc2c(Cl)cc(Cl)cc2[nH]1)C12CC3CC(CC(C3)C1)C2` (centres unmarked) [Compound 8g, N-(1-(Adamantan-1-yl)ethyl)-4,6-dichloro-1H-indole-2-carboxamide], for which the minimal inhibitory concentration (MIC) in the data set with M. tb H37Rv strain [1] came to 0.32 µM (≈ 0.125 µg/mL). For the same compound, the IC50 in [2] was over 10 µM. Further, the “SI (selectivity index)” value in the data set on Vero cells is 128.
